How the values were obtained:
[1] = test system: human beta cells in islet grafts; test: TUNEL assay of human beta-cell apoptosis in recovered islet grafts; assay type: in vivo
How it was run: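 Recovered human islet grafts were taken on days 29, 32 and 21 for the Donor 3, 4 and 5 studies, at the end of twice-daily sc dosing. Sections were co-stained for insulin and TUNEL-labelled following the kit instructions. Cells were visualized by fluorescence microscopy and counted, and results expressed as percent TUNEL-positive beta cells.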

[2] = test system: diabetic NSG RIP-DTR mice engrafted with human islets; test: Body weight of human islet-engrafted mice; assay type: in vivo, mouse; details: 50, 150, 500 µg/kg sc twice daily
How it was run: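 Male NSG RIP-DTR mice, 8–12 weeks old, made diabetic by diphtheria toxin ablation of mouse beta cells and engrafted with a marginal mass of human islets from a single donor. Randomized into four groups: vehicle or test compound at 50, 150 or 500 µg/kg/injection, given sc twice daily until removal of the graft-bearing kidney at ~4 weeks post-transplant. Body weights followed over the study.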

[3] = test system: human beta and alpha cells in islet grafts; test: Total beta- and alpha-cell counts in human islet grafts; assay type: in vivo; details: Donor 5 study
How it was run: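 After twice-daily sc dosing, the graft-bearing kidney was removed. For the Donor 5 study, grafts were recovered on day 21. Whole-section images were taken from the outer graft edge with a motorized-stage fluorescence microscope and stitched, and total insulin+ and glucagon+ cells were counted.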

[4] = test system: diabetic NSG RIP-DTR mice engrafted with human islets; assay type: in vivo, mouse; details: Donor 5 study; low dose 50 µg/kg sc twice daily
[5] = test system: diabetic NSG RIP-DTR mice engrafted with human islets; test: Glucose tolerance test; assay type: in vivo, mouse; details: for GTT vs controls: Donor 3 study
How it was run: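 Human islet-engrafted diabetic NSG RIP-DTR mice on twice-daily sc vehicle or test compound were fasted 5–6 hours. Glucose (2.0 g/kg body weight) was injected ip, and blood glucose was measured afterwards.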

patients with T2D = details: cited from earlier work
[6] = test system: INS-1 rat pancreatic beta-cell line; details: in vitro; cited from earlier work
[7] = test system: human islets engrafted in NSG RIP-DTR mice; test: Plasma human insulin; assay type: in vivo, mouse; details: 2 weeks post-transplant
[8] = high dose 500 µg/kg sc twice daily
[9] = low dose 50 µg/kg sc twice daily, n=3 or 4
[10] = medium dose 150 µg/kg sc twice daily

lixisenatide
average percent beta-cell apoptosis at the end of each study ([1]; TUNEL-positive beta cells, control and lixisenatide groups, Donors 3, 4, 5): < 1% | beta-cell apoptosis (TUNEL) vs control ([1]; grafts recovered days 29, 32, 21 (Donors 3, 4, 5), all dose groups): no significant differences in beta-cell apoptosis | body weight change between transplant and nephrectomy ([2]; Donor 1 study): all mice lost significant weight between the time of transplant and nephrectomy, except the medium-dose group | body weight change between transplant and nephrectomy ([2]; Donor 3 and 4 studies): no significant change in body weight | numbers of alpha cells in islet graft relative to control group [3, 8]: approximately threefold higher | numbers of beta cells in islet graft relative to control group [3, 8]: approximately threefold higher | alpha-cell counts in islet graft relative to control group [3, 9]: approximately twofold higher | beta-cell counts in islet graft relative to control group [3, 9]: approximately twofold higher | numbers of alpha cells in islet graft relative to control group [3, 10]: approximately threefold higher | numbers of beta cells in islet graft relative to control group [3, 10]: approximately threefold higher | blood glucose [4]: ~ 400 mg/dL | GTT vs controls ([5]; high dose 500 µg/kg (P<0.05)): significant differences from controls | GTT vs controls ([5]; medium dose 150 µg/kg (P<0.01)): significant differences from controls | GTT vs control group ([5]; Donor 4 study, low dose 50 µg/kg (P<0.05)): significant differences from the control group | reduction in postprandial plasma glucose vs placebo (patients with T2D; T2D patients insufficiently controlled on metformin): significantly greater reduction in postprandial plasma glucose | glycemic control (postprandial and fasting glucose levels) (patients with T2D; patients with T2D, once-daily administration): improved glycemic control by decreasing both postprandial and fasting glucose levels | lipid- and cytokine-induced apoptosis [6]: protect against lipid- and cytokine-induced apoptosis | stimulation index (ratio of stimulated to fasting human insulin) vs control ([7]; high dose 500 µg/kg, Donor 3 and 4 studies): significantly increased compared to controls | stimulation index (ratio of stimulated to fasting human insulin) vs control ([7]; medium dose 150 µg/kg, Donor 1, 3 and 4 studies): significantly increased compared to controls
